Experimental data reported in ChEMBL document CHEMBL4033796, “4-Amino-7,8-dihydro-1,6-naphthyridin-5(6 H)-ones as Inhaled Phosphodiesterase Type 4 (PDE4) Inhibitors: Structural Biology and Structure-Activity Relationships” (J Med Chem, 2018).
pIC50: −log10 of the molar value. ≈ marks a conversion by molar mass, not a printed value. Calls of active or inactive are those of the source. The rule behind the calls is not given here.

Legend:
[1] = target: 3',5'-cyclic-AMP phosphodiesterase 4B (Homo sapiens, UniProt Q07343); assay: Inhibition of recombinant human PDE4B1 using [3H]-cAMP as substrate […] measured after 60 mins by scintillation proximity assay
Procedure, shortened: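 Compounds ranged from 10 μM to 10 pM. The reaction was started with PDE4 enzyme and run 60 min at room temperature with agitation (about 10−20% conversion), then stopped with SPA beads. [3H]-AMP was counted by scintillation.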

[2] = Inhibition of PDE4 in human whole blood PBMC assessed as reduction in LPS-induced TNFalpha production after 24 hrs by ELISA
Procedure, shortened: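 Heparinized whole blood from healthy donors was preincubated with LPS (1 μg/mL final) at 37 °C for 10 min. It was then added to compounds in DMSO and incubated 24 h at 37 °C with agitation, then centrifuged. Serum TNF-α was measured by sandwich ELISA with TMB read-out at 450 nm. Experiments were done 2−3 times and duplicates were averaged.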

[3] = Thermodynamic solubility of the compound at 22 degC; type: physicochemical; conditions: read-out: Therm_solubility
[4] = tested on: Rattus norvegicus; assay: Antiinflammatory activity in Sprague-Dawley rat LPS-induced neutrophilia model assessed as inhibition of LPS-induced increase in netrophils in bronchoalveolar lavage at 1000 ug/kg, it administered single dose as microspray dosed 1 hr prior to nebulized LPS challenge measured after 4 hrs by flow cytometric analysis; type: functional
Procedure, shortened: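 Compound was suspended in PBS with 0.2% Tween 80, homogenized, and lower doses were made by 1:10 dilution. Rats (male Sprague-Dawley, 230−280 g, fasted, isoflurane) received 0.2 mL intratracheally by microsprayer, about 1 cm above the carina. Nebulized LPS challenge (30 mL over 40 min) followed 1 h later. BAL neutrophils were counted by flow cytometry 4 h after challenge.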

[5] = species on record: Rattus norvegicus; conditions: Sprague-Dawley, 2000 ug/kg
[6] = species on record: Rattus norvegicus; conditions: Sprague-Dawley, 2000 ug/kg; remark: listed apart in the source

Sequence of 3',5'-cyclic-AMP phosphodiesterase 4B (Q07343 whole entry): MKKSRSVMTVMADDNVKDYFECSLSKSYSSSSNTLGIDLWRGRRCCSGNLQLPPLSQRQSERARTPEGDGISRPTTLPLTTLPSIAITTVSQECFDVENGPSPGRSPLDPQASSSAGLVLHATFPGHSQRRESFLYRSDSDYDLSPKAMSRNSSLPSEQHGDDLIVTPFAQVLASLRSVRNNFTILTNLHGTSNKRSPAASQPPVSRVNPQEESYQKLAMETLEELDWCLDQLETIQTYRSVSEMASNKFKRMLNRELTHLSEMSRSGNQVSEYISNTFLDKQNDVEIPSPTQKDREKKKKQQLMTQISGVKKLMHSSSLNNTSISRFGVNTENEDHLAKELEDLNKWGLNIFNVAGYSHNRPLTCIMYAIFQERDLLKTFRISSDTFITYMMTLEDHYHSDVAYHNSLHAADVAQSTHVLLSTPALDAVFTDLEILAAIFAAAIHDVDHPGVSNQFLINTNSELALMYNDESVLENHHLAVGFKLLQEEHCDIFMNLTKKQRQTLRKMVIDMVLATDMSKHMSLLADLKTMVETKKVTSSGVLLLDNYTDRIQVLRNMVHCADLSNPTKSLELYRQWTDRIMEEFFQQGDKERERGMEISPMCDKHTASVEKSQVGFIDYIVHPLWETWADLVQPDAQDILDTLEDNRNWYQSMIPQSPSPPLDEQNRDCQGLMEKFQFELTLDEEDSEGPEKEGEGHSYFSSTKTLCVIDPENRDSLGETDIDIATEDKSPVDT

Compound | pIC50 [1] | pIC50 [2] | further results
O=C1NCCc2nc(-c3ccccc3)cc(Nc3cccc(CO)c3)c21 | 7.62 |  | 
O=C(Nc1c(Cl)cncc1Cl)c1ccc(OC(F)F)c(OCC2CC2)c1 [ROFLUMILAST] |  | 8.40 | solubility thermodynamic [3]: 0.52 µg/mL (≈ 1.29 µM); inhibition in vivo at 1 mg/kg [4]: 80%; inhibition [5]: Active; inhibition [6]: inactive
O=C1NCCc2nc(-c3ccccc3)cc(Nc3cccc4ccccc34)c21 | 7.96 |  | 
O=C1NCCc2nc(-c3ccccc3)cc(NCc3ccncc3)c21 | 7.60 |  | 
O=C1NCCc2nc(-c3cccc(-c4cccc(O)c4)c3)cc(Nc3cccc4ncccc34)c21 | 9.05 | 9.30 | 
CNC(=O)c1cnc(-c2ccccc2)cc1Nc1cccc2ncccc12 | 5.24 |  | 
O=C1NCCc2nc(-c3ccccc3)cc(Nc3cccc4c3ccc[n+]4[O-])c21 | 9.37 | 9.33 | 
COc1cccc(Nc2cc(-c3cccc(-c4cccc(C(=O)NC5CC5)c4)c3)nc3c2C(=O)NCC3)c1 | 8.68 | 9.37 | 
COc1cccc(Nc2cc(-c3ccccc3)nc3c2C(=O)NC(C)C3)c1 (centres undefined) | 6.92 | 6.57 | 
COc1cccc(Nc2cc(-c3ccncc3)nc3c2C(=O)NCC3)c1 | 8.44 | 8.19 | 
COc1cccc(Nc2cc(-c3cccc(OC)c3)nc3c2/C(=N/O)NCC3)c1 | 5.70 |  | 
COc1cccc(Nc2cc(C3CC3)nc3c2C(=O)NCC3)c1 | 8.07 |  | 
CCOC(=O)c1ccc(-c2cccc(-c3cc(Nc4cccc(OC)c4)c4c(n3)CCNC4=O)c2)cc1 | 8.14 | 8.92 | 
COc1cccc(Nc2cc(-c3cccc(OC)c3)nc3c2/C(=N/C#N)NCC3)c1 | 7.89 |  | 
O=C1NCCc2nc(-c3ccccc3)cc(NCCc3ccncc3)c21 | 7.92 |  | 
COc1cccc(Nc2cc(-c3cccc(Br)c3)nc3c2C(=O)NCC3)c1 | 8.09 |  | 
COc1cccc(Nc2cc(-c3cccc(OC)c3)nc3c2C(=O)NCC3)c1 | 8.08 |  | 
NC(=O)c1cccc(Nc2cc(-c3ccccc3)nc3c2C(=O)NCC3)c1 | 7.92 |  | 
O=C1NCCc2nc(-c3ccc(F)c(F)c3)cc(Nc3cccc4ncccc34)c21 | 9.12 | 8.82 | 
N#Cc1cccc(Nc2cc(-c3ccccc3)nc3c2C(=O)NCC3)c1 | 8.48 | 7.89 | 
O=C(NC1CC1)c1cccc(-c2cccc(-c3cc(Nc4ccnc5ccccc45)c4c(n3)CCNC4=O)c2)c1 | 9.57 | 9.34 | 
O=C1NCCc2nc(-c3ccccc3)cc(Nc3ccc(CCO)cc3)c21 | 7.92 |  | 
O=C1NCCc2nc(-c3ccccc3)cc(Nc3cccc4cnccc34)c21 | 7.85 |  | 
COC(=O)c1ccc(O)c(-c2cccc(-c3cc(Nc4cccc(OC)c4)c4c(n3)CCNC4=O)c2)c1 | 8.25 | 8.38 | 
O=C(O)c1ccc(-c2cccc(-c3cc(Nc4cccc5ncccc45)c4c(n3)CCNC4=O)c2)cc1 | 9.96 | 9.28 | 
COc1cccc(Nc2cc(-c3cccc(Sc4cccc(OC)c4)c3)nc3c2C(=O)NCC3)c1 | 8.80 | 8.47 | 
O=C1NCCc2nc(-c3ccccc3)cc(Nc3ccc4ncccc4c3)c21 | 8.64 | 8.32 | 
